Test results from ChEMBL document CHEMBL1149258, “Synthesis and structure-activity relationships of novel histamine H1 antagonists: indolylpiperidinyl benzoic acid derivatives” (J Med Chem, 2004).
Active and inactive are the calls of the source. Unless noted, the calls are words filed in the database; no cut-off is given here.

Assays:
[1] = target: Histamine H1 receptor (Mus musculus) (UniProt P70174); assay: Ex vivo displacement of [3H]mepyramine from brain histamine H1 receptor in orally dosed Swiss Albino mouse; format: functional, organism-based
Procedure, shortened: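 Overnight-fasted male mice (20-25 g) dosed orally at several doses (0.5% methylcellulose/0.1% Tween 80, 10 mL/kg), killed 90 min later. Whole brain homogenised in ice-cold 0.05 M Na+/K+ phosphate pH 7.4; aliquots incubated in triplicate with 2 nM final [3H]-mepyramine, 40 min at 30 °C, then filtered. Nonspecific binding from 30 mg/kg po D-chlorpheniramine; total binding from vehicle. Three animals per dose; ED50 reported.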

[2] = target: Histamine H1 receptor (Cavia porcellus, UniProt P31389); assay: Displacement of [3H]mepyramine from histamine H1 receptor in guinea pig cerebellum membranes; format: cell membranes, Membrane
Procedure, shortened: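 Guinea pig cerebellum membranes (160 µg/mL) incubated with 0.7 nM [3H]-mepyramine at 30 °C for 30 min, 0.5 mL final volume, ended by filtration. Nonspecific binding with 10 µM promethazine. At least six concentrations in duplicate; IC50 by nonlinear regression. Compound stocks 10^-2 M in DMSO, diluted in 50% DMSO.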

[3] = target: T1, Adrenergic receptor alpha-1 (Rattus norvegicus, UniProt P15823+P23944+P43140); assay: Displacement of [3H]prazosin from adrenergic alpha-1 receptor in rat brain membranes; format: cell membranes
T1 sequence (P15823 whole entry): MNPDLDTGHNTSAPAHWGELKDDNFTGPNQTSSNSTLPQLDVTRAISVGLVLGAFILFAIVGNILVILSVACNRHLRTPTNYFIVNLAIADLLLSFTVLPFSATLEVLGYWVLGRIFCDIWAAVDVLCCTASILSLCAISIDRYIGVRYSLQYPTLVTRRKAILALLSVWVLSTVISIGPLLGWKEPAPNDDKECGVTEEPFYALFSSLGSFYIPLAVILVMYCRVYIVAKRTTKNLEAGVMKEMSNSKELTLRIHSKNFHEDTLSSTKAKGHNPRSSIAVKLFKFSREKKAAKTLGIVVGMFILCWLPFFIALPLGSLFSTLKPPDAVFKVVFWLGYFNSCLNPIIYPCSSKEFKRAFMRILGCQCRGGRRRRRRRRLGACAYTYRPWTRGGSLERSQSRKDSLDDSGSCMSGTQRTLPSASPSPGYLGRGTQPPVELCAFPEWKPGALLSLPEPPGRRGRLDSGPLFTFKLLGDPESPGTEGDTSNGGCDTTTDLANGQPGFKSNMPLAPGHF
T1 sequence (P23944 whole entry): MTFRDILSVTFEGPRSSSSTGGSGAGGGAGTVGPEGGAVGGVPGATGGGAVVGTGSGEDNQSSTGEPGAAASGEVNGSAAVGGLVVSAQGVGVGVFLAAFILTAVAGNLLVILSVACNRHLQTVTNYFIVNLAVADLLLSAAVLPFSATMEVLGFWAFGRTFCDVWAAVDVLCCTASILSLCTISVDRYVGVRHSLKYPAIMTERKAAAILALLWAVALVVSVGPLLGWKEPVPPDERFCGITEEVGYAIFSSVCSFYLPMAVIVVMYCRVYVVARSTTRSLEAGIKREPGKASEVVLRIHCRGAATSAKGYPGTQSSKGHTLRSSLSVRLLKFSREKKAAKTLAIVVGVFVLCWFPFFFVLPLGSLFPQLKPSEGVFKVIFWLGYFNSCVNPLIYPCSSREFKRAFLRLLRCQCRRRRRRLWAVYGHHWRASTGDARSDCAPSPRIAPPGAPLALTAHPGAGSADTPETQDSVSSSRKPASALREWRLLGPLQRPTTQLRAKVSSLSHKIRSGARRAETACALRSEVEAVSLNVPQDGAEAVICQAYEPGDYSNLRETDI
T1 sequence (P43140 whole entry): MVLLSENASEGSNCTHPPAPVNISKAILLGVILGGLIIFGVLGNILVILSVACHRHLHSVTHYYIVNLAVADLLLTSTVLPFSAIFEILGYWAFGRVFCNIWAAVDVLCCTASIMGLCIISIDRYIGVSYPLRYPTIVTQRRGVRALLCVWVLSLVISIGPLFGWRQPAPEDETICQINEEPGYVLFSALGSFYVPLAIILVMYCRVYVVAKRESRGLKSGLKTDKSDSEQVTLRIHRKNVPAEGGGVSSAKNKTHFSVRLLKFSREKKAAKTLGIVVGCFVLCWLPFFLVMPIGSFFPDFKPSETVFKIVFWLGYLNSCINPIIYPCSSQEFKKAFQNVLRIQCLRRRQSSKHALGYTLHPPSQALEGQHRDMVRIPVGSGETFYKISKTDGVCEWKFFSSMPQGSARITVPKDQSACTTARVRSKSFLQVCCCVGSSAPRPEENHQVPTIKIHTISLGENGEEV
Procedure, shortened: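 Rat brain membranes (340 µg protein/mL) with 0.25 nM [3H]-prazosin in 50 mM Tris-HCl pH 7.7, room temperature, 60 min, filtration. Nonspecific binding with 100 µM prazosin. Several concentrations run in duplicate; IC50 by nonlinear regression.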

[4] = system: Rattus norvegicus; assay: Inhibition of increase in histamine-induced cutaneous vascular permeability in orally dosed Wistar rat model after 8 hrs; format: functional; settings: po
Procedure, shortened: (§1)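 Male Wistar rats (150-175 g), fasted, dosed orally in 0.5% methylcellulose/0.1% Tween 80 (10 mL/kg), n=5. At 1 or 8 h after dosing, four intradermal injections of 5 µg histamine were given, plus iv 0.5% Evans Blue. Papule area (ellipse) measured 1 h later. ED50 in mg/kg po.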

[5] = Volume of distribution at steady state in Wistar rat at 1 mg/kg, iv after 8 hrs; format: ADME, organism-based; design: dose 1 mg/kg, route intravenous; settings: in vivo, read-out: Vss
Procedure, shortened: (§2)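 Male Wistar rats, fasted overnight, dosed iv at 1 mg/kg. Blood sampled from 0.1 to 24 h; plasma stored at -20 °C. Levels measured by isocratic HPLC-UV (225 nm) after on-line solid-phase extraction, or by HPLC-MS (ESI+) for one analyte. Parameters from noncompartmental analysis.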

[6] = Half life in Wistar rat at 1 mg/kg, iv after 8 hrs; format: ADME, organism-based; design: dose 1 mg/kg, route intravenous; settings: in vivo; procedure, shortened: as §2
[7] = system: Rattus norvegicus; assay: Inhibition of increase in histamine-induced cutaneous vascular permeability in orally dosed Wistar rat model after 4 hrs; format: functional; settings: po
Procedure, shortened: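 Fasted male rats (150-175 g; n=5 per condition) dosed orally in 0.5% methylcellulose/0.1% Tween 80. At 4 h, under light ether, received four intradermal injections of 5 µg histamine, then 0.5% Evans Blue iv. Killed 1 h later. Papule area from maximum and minimum diameters (ellipse); inhibition of papule area; ED50 (mg/kg, po).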

[8] = target: CYP3A4 (Homo sapiens, UniProt P08684); assay: Inhibition of CYP3A4 in human microsomes at 25 uM; format: ADME, Microsome
[9] = Clearance in Wistar rat at 1 mg/kg, iv after 8 hrs; format: ADME, organism-based; design: dose 1 mg/kg, route intravenous; settings: in vivo; procedure, shortened: as §2
[10] = system: Cavia porcellus; assay: Effect on QT interval prolongation in Dunkin-Hartley guinea pigs at 10 mg/kg, iv; format: functional, organism-based; design: dose 10 mg/kg
[11] = system: Rattus norvegicus; assay: Inhibition of increase in histamine-induced cutaneous vascular permeability in orally dosed Wistar rat model after 1 hrs; format: functional; settings: po; procedure, shortened: as §1
[12] = target: Adrenergic receptor alpha-1 (Rattus norvegicus) (UniProt P15823+P23944+P43140); assay: Displacement of [3H]prazosin from adrenergic alpha-1 receptor in rat brain membranes at 10 uM; format: cell membranes
[13] = target: Histamine H1 receptor (Cavia porcellus) (UniProt P31389); assay: Displacement of [3H]mepyramine from histamine H1 receptor in guinea pig cerebellum membranes at […]; format: cell membranes; settings: Membrane
Procedure, shortened: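 Guinea-pig cerebellum membranes (160 µg/mL) incubated at 30 °C for 30 min with 0.7 nM [3H]-mepyramine, 0.5 mL final volume; filtration, bound radioactivity counted. Nonspecific binding with 10 µM promethazine. At least six concentrations in duplicate; IC50 by nonlinear regression. Stocks 10^-2 M in DMSO, further dilutions in 50% DMSO.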

Histamine H1 receptor, sequence (P31389 whole entry): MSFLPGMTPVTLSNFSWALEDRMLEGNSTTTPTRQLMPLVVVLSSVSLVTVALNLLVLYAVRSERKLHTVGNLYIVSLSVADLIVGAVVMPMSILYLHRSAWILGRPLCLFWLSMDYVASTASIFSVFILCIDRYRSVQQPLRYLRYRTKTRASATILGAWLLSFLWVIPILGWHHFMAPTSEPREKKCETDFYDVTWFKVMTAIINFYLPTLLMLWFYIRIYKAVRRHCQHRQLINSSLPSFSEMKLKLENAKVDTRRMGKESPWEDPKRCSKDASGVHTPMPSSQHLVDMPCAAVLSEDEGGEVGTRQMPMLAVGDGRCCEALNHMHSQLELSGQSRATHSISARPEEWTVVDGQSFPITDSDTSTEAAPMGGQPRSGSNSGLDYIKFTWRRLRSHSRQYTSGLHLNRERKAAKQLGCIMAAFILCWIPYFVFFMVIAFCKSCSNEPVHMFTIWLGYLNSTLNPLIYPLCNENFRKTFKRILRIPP
Histamine H1 receptor (Mus musculus), sequence (P70174 whole entry): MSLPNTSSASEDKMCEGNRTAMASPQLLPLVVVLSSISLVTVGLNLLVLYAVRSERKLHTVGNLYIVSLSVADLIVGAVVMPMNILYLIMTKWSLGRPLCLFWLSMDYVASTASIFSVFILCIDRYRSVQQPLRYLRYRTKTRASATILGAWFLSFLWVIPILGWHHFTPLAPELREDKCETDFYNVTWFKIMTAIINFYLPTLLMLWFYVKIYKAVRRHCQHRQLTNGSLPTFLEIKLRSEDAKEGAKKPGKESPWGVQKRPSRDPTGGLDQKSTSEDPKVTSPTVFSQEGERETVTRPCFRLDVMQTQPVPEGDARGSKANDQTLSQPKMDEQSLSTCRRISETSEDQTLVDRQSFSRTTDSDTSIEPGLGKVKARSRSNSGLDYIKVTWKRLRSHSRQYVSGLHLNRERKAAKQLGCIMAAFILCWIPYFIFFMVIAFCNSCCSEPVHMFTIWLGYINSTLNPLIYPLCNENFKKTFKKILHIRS
Histamine H1 receptor (Cavia porcellus), sequence (P31389 whole entry): as the sequence (P31389 whole entry) above
CYP3A4, sequence (P08684 whole entry): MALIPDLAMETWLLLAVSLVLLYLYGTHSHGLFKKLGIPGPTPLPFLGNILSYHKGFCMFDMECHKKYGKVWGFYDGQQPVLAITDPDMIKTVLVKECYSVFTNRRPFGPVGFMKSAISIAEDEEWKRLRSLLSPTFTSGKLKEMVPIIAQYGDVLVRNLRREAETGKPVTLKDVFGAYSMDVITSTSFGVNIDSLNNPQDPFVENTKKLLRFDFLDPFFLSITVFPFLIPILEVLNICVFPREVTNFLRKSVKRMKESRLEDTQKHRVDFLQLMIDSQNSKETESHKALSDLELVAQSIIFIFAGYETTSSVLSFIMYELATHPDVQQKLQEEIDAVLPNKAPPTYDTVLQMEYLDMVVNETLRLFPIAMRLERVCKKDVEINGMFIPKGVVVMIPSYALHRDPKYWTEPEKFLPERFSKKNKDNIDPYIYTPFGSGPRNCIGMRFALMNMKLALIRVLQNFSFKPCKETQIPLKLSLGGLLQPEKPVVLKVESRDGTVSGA

Row | SMILES | ED50 [1] | IC50 [2] | IC50 [3] | ED50 [4] | Vd [5] | half-life [6] | ED50 [7] | inhibition at 25 µM [8] | clearance [9] | Activity [10] | ED50 [11] | Activity [12] | Activity [13]
1 | CCOCCn1cc(C2CCN(Cc3ccc(F)c(C(=O)O)c3)CC2)c2ccccc21 | 0.5 mg/kg | 0.3 µM (antagonist) | > 10 µM | 0.01 mg/kg (antagonist) |  |  |  |  |  |  |  |  | 
2 | CCOCCn1cc(C2CCN(CCOc3ccccc3C(=O)O)CC2)c2ccccc21 | 8 mg/kg |  | 10 µM | 0.22 mg/kg (antagonist) | 0.7 L/kg | 1.1 h | 0.1 mg/kg | 0% | 10 mL/min/kg | inactive | 0.02 mg/kg |  | 
3 | CCOCCn1cc(C2CCN(CCOc3ccccc3C(=O)O)CC2)c2cc(OC)ccc21 | > 100 mg/kg | 0.155 µM (antagonist) | > 10 µM | 0.08 mg/kg (antagonist) | 0.5 L/kg | 0.9 h | 0.035 mg/kg |  | 13.3 mL/min/kg |  |  |  | 
4 | COc1ccc(CN2CCC(c3cn(Cc4ccoc4)c4cc(F)ccc34)CC2)cc1C(=O)O | 7 mg/kg |  | > 10 µM | 0.037 mg/kg (antagonist) |  |  | 0.02 mg/kg |  |  |  |  |  | 
5 | COc1ccc(CN2CCC(c3cn(Cc4cccs4)c4cc(F)ccc34)CC2)cc1C(=O)O | 29 mg/kg |  | > 10 µM | 0.66 mg/kg (antagonist) | 1.1 L/kg | 3.8 h | 0.2 mg/kg |  | 5 mL/min/kg |  |  |  | 
6 | CCOCCn1cc(C2CCN(Cc3ncccc3C(=O)O)CC2)c2ccccc21 |  |  |  |  |  |  |  |  |  |  |  | 4% | 11%
7 | CCOCCn1cc(C2CCN(Cc3ccc(C(=O)O)cc3)CC2)c2ccccc21 | 4.5 mg/kg |  |  | 0.15 mg/kg (antagonist) |  |  |  |  |  |  |  | 8% | 7%
8 | COc1ccc(CN2CCC(c3cn(Cc4ccc(Cl)s4)c4cc(F)ccc34)CC2)cc1C(=O)O | 5.5 mg/kg |  | > 10 µM | 0.09 mg/kg (antagonist) |  |  | 0.19 mg/kg |  |  |  |  |  | 
9 | CCCCn1cc(C2CCN(CCOc3ccccc3C(=O)O)CC2)c2ccc(F)cc21 | 10 mg/kg | 0.047 µM (antagonist) | > 10 µM | 0.14 mg/kg (antagonist) |  |  | 0.07 mg/kg |  |  |  |  |  | 
10 | COCCn1cc(C2CCN(Cc3ccc(OC)c(C(=O)O)c3)CC2)c2ccc(F)cc21 | 4 mg/kg |  | > 10 µM | 0.02 mg/kg (antagonist) |  |  | 0.06 mg/kg |  |  |  |  |  | 
11 | CCOC(=O)N1CCC(=C2c3ccc(Cl)cc3CCc3cccnc32)CC1 [LORATADINE] |  |  |  |  |  |  |  |  |  | inactive | 0.75 mg/kg |  | 
12 | CCCCn1cc(C2CCN(CCOc3ccccc3C(=O)O)CC2)c2ccccc21 | 100 mg/kg |  | > 10 µM | 0.8 mg/kg (antagonist) | 0.4 L/kg | 1.6 h | 0.74 mg/kg |  | 6.67 mL/min/kg |  |  |  | 
13 | COc1ccc(CN2CCC(c3cn(Cc4cccs4)c4ccccc34)CC2)cc1C(=O)O | 11.5 mg/kg |  | > 10 µM | 0.56 mg/kg (antagonist) | 1.8 L/kg | 3.1 h | 0.24 mg/kg | -5% | 10 mL/min/kg | inactive | 0.32 mg/kg |  | 
14 | O=C(O)c1ccccc1OCCN1CCC(c2cn(CC3CC3)c3ccccc23)CC1 | > 100 mg/kg |  | > 10 µM | 1.3 mg/kg (antagonist) |  |  | 0.6 mg/kg |  |  |  |  |  | 
15 | O=C(O)c1ccccc1OCCN1CCC(c2cn(Cc3ccoc3)c3cc(F)ccc23)CC1 | 19 mg/kg | 0.042 µM (antagonist) | > 10 µM | 0.17 mg/kg (antagonist) |  |  | 0.12 mg/kg |  |  |  |  |  | 
16 | O=C(O)c1ccccc1OCCN1CCC(c2cn(CCC3OCCO3)c3ccccc23)CC1 | > 100 mg/kg |  | 6.5 µM | 0.9 mg/kg (antagonist) | 0.5 L/kg | 2.9 h | 0.46 mg/kg |  | 5 mL/min/kg |  |  |  | 
